Compounds with a hit are over-represented: about 2.8% of the library has one in this group of screens.
UBC13 polyUb: human UBC13 polyubiquitination inhibition; UBC13 polyubiquitin chain formation, TR-FRET; 0.47% of 330,000 active; inhibition, % at 20 µM; in the data active = inhibition above about 45%, passing the limit was not always enough
T cruzi inh: blocks replication of Trypanosoma cruzi; T. cruzi beta-gal in NIH3T3, luminescence, 90 h; inhibition, % (test concentration not listed); 1.4% of 300,000 active; AID 1885;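 active = mean inhibition across valid replicates above about 55%, limit read from the data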;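 also: signal also drops with host cell toxicity which is not excluded here; 0% = plate median of DMSO wells and 100% = zero luminescence signal; higher percent means less beta-gal luminescence so fewer parasites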
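System: Mouse NIH/3T3 fibroblasts infected with β-gal-expressing T. cruzi Tulahuen C4 | Quantity: NIH/3T3 cells, 5,000 per well | Reagent: 5000 reporter trypomastigotes per well | Dosing: Compound pinned at 50 nL/well, DMSO | Schedule: 3 h host attachment, then at least 90 h co-culture | Detection: GalScreen luminescence, 60 min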
PP1 inh: counter-screen for PP5 inhibitors: inhibitors of human PP1-alpha. P62136. inhibition, % at 6.7 µM. purified PP1alpha, OMFP fluorescence. 0.9% of 320,000 active;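 active = inhibition above the mean inhibition of all tested compounds plus 3 SD, computed separately for each screening campaign, cut at about 15% in these data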
Target sequence (P62136 whole entry, looked up): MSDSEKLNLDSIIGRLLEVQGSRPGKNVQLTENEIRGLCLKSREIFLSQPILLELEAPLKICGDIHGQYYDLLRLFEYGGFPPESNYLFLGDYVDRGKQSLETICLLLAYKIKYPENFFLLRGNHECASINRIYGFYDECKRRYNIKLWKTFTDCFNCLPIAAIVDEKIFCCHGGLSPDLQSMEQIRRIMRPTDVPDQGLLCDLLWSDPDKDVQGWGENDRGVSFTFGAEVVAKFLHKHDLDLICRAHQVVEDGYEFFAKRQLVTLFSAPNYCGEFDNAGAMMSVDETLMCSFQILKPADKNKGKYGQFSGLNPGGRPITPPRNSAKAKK
pCIP destab: p/CIP protein destabilization; F442A p/CIP-EGFP cells, EGFP fluorescence, 16 h; AID 1984; 0.01% of 290,000 active; Q05BA5; decrease of EGFP signal, % at 10 µM;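 active = EGFP signal decrease of at least 30% at 10 µM or well 3 SD below plate mean, unless failing retest; inactive = the rest, including hits failing retest or dose response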
AI-2 QS modul: modulators of Vibrio harveyi AI-2 quorum sensing system; activity change, % at 7.5 µM; Vibrio harveyi JMH597 AI-2 luminescence/OD600 ratio, 9 h; stronger effect = lower value; strain lacks LuxN and CqsS sensors; 0 = neutral-control median; 0.4% of 300,000 active; in the data active = activity change below about -75%, passing the limit was not always enough;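 also: luminescence divided by OD600 gain over 9 h not by final OD600 alone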
The depositor's hits bear a star; ? = inconclusive; nt = no result given.

SMILES	UBC13 polyUb	T cruzi inh	PP1 inh	pCIP destab	AI-2 QS modul
COc1cc(/C=C(/C#N)c2ccccc2)ccc1Oc1ccc([N+](=O)[O-])cn1	-4.6	47.6	1.7	4.8	-7.6
CC1Cc2ccccc2N1C(=O)Cn1cnc2c1c(=O)n(C)c(=O)n2C (stereo unspecified)	-2.5	-1.4	-0.7	-17.1	8.9
O=C(NCCc1ccccc1)/C(=N\O)c1ccccc1	-1.3	6.8	-0.7	-0.4	-78.7*
O=C(N/N=C/c1c(O)ccc2ccccc12)c1ccc(Br)o1	-16.6	40.8	10.8	3.0	12.3
COc1ccc(/C=C/C(=O)NC(C)CCc2ccccc2)cc1OC (stereo unspecified)	2.7	17.1	-0.8	21.6	9.6
Cc1cc(Cl)n2c(nc3ccccc32)c1C#N	nt	71.4*	nt	-8.1	14.0
Cc1cc(C(=O)Nc2nc(-c3ccccn3)cs2)ccc1[N+](=O)[O-]	-35.4	80.3*	9.0	-2.3	nt
Oc1c(N=NC(=S)Nc2ccccc2F)c2ccccc2n1Cc1ccccc1	-59.2	51.1	9.7	6.5	6.0
[O-][N+]1=c2ccc(Nc3ccccc3)cc2=NC12CCCCC2	nt	-31.9	-7.2	-25.4	19.5
O=C(N/N=C/c1cc2c3c(c1O)CCCN3CCC2)c1ccccc1O	nt	58.8*	nt	-5.9	577.2
CCN1C(=O)[C@H]2[C@@H](c3ccc(-c4cccc(Cl)c4)cc3)N[C@@](Cc3ccccc3)(C(=O)OC)[C@H]2C1=O	-7.4	55.3*	6.0	nt	36.4
O=C(Nc1cccc(S(=O)(=O)N2CCCCC2)c1)c1ccccc1NS(=O)(=O)c1ccc(F)cc1	24.1	-5.7	10.0	2.2	8.3
Cc1ccc(C(=O)N/N=C/c2c(O)ccc3ccccc23)cn1	-25.3	66.9*	10.4	-4.6	-18.6
CC(=O)Nc1nc(-c2ccc3c(c2)CCN3S(C)(=O)=O)cs1	-6.4	-8.4	-9.2	15.5	17.7
N=c1n(CCN2CCCCC2)c2ccccc2n1CC(O)c1ccc(Cl)c(Cl)c1 (stereo unspecified)	22.2	59.3*	3.6	-12.6	3.1
Cc1cc(C)c(-c2csc(NC(=O)c3cc([N+](=O)[O-])ccc3N3CCOCC3)n2)c(C)c1	-7.0	66.1*	5.7	2.4	23.0
Cc1ccc(NC(=O)CSC(C)c2nc3ccccc3c(=O)[nH]2)cc1 (stereo unspecified)	1.0	-12.0	-3.1	9.3	17.2
COc1ccc(/C=N/Nc2cc(C)nc(NS(=O)(=O)c3ccc(C)cc3)n2)cc1	-5.8	1.0	1.7	-3.1	-0.3
CC1(c2nnc(Cc3ccccc3)o2)CC(c2ccc([N+](=O)[O-])cc2)=NO1 (stereo unspecified)	-1.3	42.6	7.5	-10.0	24.8
C/C(=N\Nc1ccc2nncn2n1)c1ccccn1	-11.4	63.4*	-1.5	5.8	?
Cc1cc(NC(=O)CSc2nnc(-c3c[nH]c4ccccc34)n2-c2ccc(Cl)cc2)no1	-14.9	6.0	15.4*	-11.5	32.8
O=C(Nc1cc(S(=O)(=O)N2CCOCC2)ccc1N1CCOCC1)c1ccccc1F	-9.1	nt	-4.9	nt	nt
CCN(C(=O)CSc1nnc(C)c(=O)[nH]1)c1cccc2ccccc12	4.9	nt	nt	nt	nt
O=C(N/N=C/c1c(O)ccc2ccccc12)c1cccnc1	-11.8	66.2*	9.0	27.9	6.3
Oc1ccc(Cl)cc1Cc1cc(Cl)ccc1O	-13.0	-6.7	2.8	-15.3	-112.3*
SMILES	UBC13 polyUb	T cruzi inh	PP1 inh	pCIP destab	AI-2 QS modul
CCOC(=O)c1cccc(C2=CC(=O)C[C@H](c3ccc(OC)cc3)C2)c1	9.9	nt	1.2	nt	nt
COc1ccccc1-c1ccc(SCC(=O)NC2CCCC2)nn1	0.8	4.8	-3.5	nt	21.6
O=C(NCc1ccco1)c1ccc(Cn2cc([N+](=O)[O-])cn2)o1	-2.1	-13.7	-1.8	-2.7	28.0
NC(=S)N/N=C/c1ccc(-c2ccc(SC(F)F)cc2)o1	-15.2	72.0*	5.9	-6.0	-45.3
CC(=O)c1ccc(S(=O)(=O)N(CC(=O)NC2CC2)Cc2ccc(F)cc2)cc1	-0.7	nt	nt	nt	nt
CCC(C)NS(=O)(=O)c1ccc(S(=O)(=O)N(CCc2ccc(OC)c(OC)c2)Cc2cccs2)cc1 (stereo unspecified)	5.4	57.2*	2.1	2.1	43.2
COc1ccc(-c2nn(-c3ccccc3)cc2CNC(=O)c2cccc([N+](=O)[O-])c2)cc1	2.2	66.4*	0.1	-3.2	5.9
